Tests used:
[1] = system: HUVEC invasion by NRS123; test: Invasion assay with community-acquired MRSA strain; type: cell-based, human; settings: 10 μmol/L, 18-20 h pretreatment
Method in brief: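 Attachment Factor-coated dishes seeded with HUVEC, pretreated 18-20 h with test compound or matched vehicle. Stocks were 5 mmol/L in DMSO or PEG, diluted to 1 mmol/L in solvent, then into EndoGRO-LS. Unlabeled saline-washed NRS123 at MOI 1440 (1 h, 37°C). Extracellular bacteria killed with 20 μg/ml lysostaphin/50 μg/ml gentamicin (45 min). Cells lysed with 1% saponin/PBS (20 min); dilutions plated on TSA (16 h), CFU/ml counted.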

[2] = system: HUVEC adhesion to human fibronectin; test: Fibronectin adhesion assay; type: cell-based; settings: 10 μmol/L, 18-20 h; vehicle control 24±4%
Method in brief: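 Compound or DMSO vehicle applied to HUVEC for 18-20 h (invasion-assay plating). Wells coated with human fibronectin (20 μg/ml, 2 h, 37°C) and blocked with 2% BSA (30 min, RT). Scraped cells counted by flow cytometry for input, re-plated 2 h at 37°C/5% CO2. After PBS washes, adherent cells trypsinized, fixed, counted; normalized to input. Two pooled experiments, n=8/treatment.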

[3] = system: vinculin-containing adhesion complexes in HUVEC; test: Vinculin-containing adhesion complexes, immunofluorescence; type: cell-based, human; settings: 10 μmol/L, 18-20 h; vehicle control 64%
Method in brief: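 HUVEC at 3 × 10^4 on Attachment Factor-coated glass-bottom dishes, treated 18-20 h with DMSO vehicle or test compound. Fixed, then permeabilized/blocked (0.1% Triton/1% BSA). Stained with anti-vinculin (1:25), then rabbit anti-mouse Alexa Fluor 488 (1:250). Confocal imaging at 63X water immersion; Z-stack maximum projections. Percentage of cells with adhesion complexes from 100-200 cells/treatment in random fields; χ2 test.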

[4] = system: NRS123; test: Bactericidal activity assay, NRS123; type: cell-based, Staphylococcus aureus
Method in brief: (§1)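 Washed S. aureus (overnight TSB at 225 rpm, 37°C; subcultured; saline-washed), 1.2 × 10^8 CFU/ml, incubated with test compound or vehicle control in EndoGRO-LS medium (1 h, 5% CO2, 37°C). Serial dilutions plated on tryptic soy agar (18-20 h, 37°C); colonies counted and CFU/ml calculated.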

[5] = system: HUVEC; test: Cytotoxicity assay; type: cell-based, human; settings: 10 μmol/L; for Mean fluorescence intensity (×10^4± SEM), Compound: PI fluorescence, N = 3
Method in brief: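 HUVEC plated and compound-treated as for invasion: 1×10^5 cells/ml in 35 mm dishes or 1×10^4 cells/ml in 96-well plates, Attachment Factor-coated. Cells scraped and washed in FACS buffer (2% BSA/0.1% sodium azide/PBS). Brief incubation with propidium iodide at 0.5 mg/ml, then fluorescence read at once on Accuri C6 flow cytometer; MFI reported.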

[6] = system: MRSA252 NRS71; test: Bactericidal activity assay, MRSA252 NRS71; type: cell-based, Staphylococcus aureus; settings: 10 μmol/L
Method in brief: as §1

[7] = system: HUVEC invasion by S. aureus ATCC 29213 (MSSA); test: Invasion assay: HUVEC infected with Alexa Fluor 488-labeled MSSA, flow cytometry; type: cell-based, human; settings: for Internalized bacteria (% vehicle control ± SEM), RSM structural analog: N = 5
[8] = system: HUVEC infected with Staphylococcus aureus; test: Transmission electron microscopy of infected HUVEC; type: cell-based, human; settings: 10 μmol/L, 18-20 h pretreatment, infected 2 h
Method in brief: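 Coverslip HUVEC (3 × 10^5/ml) pretreated 18-20 h with PEG vehicle or test compound, infected with S. aureus (MOI 30, 2 h, 37°C). Lysostaphin/gentamicin removal (45 min), then 24 h in antibiotic medium. Fixed in 2.5% glutaraldehyde/2.0% paraformaldehyde/2 mmol/L Ca/1 mmol/L Mg; post-fixed in 1% OsO4/1.5% ferrocyanide in 0.1 mol/L cacodylate. Ethanol/propylene oxide dehydration, resin embedding. Ultrathin sections stained with uranyl acetate/lead citrate, imaged at 120 kV.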

[9] = system: actin stress fibers in HUVEC; test: Actin stress fiber disassembly, immunofluorescence; type: cell-based, human; settings: 10 μmol/L, 18-20 h, infected 1 h
Method in brief: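 HUVEC (3 × 10^5/ml, Attachment Factor-coated glass-bottom dishes) pretreated 18-20 h with PEG vehicle or test compound. Infected with S. aureus (MOI 1200, 1 h, 5% CO2, 37°C), PBS-washed, fixed in 4% paraformaldehyde (30 min), then permeabilized/blocked in 0.1% Triton/1% BSA. Stained with Alexa Fluor 488 phalloidin (1:40), imaged by confocal (40X water immersion). Scored as % cells lacking stress fibers, 100-200 cells/treatment from random fields; χ2 test.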

[10] = system: β1 integrin subunit; test: β1 integrin surface expression, flow cytometry; type: cell-based, human; settings: 10 μmol/L, 18-20 h, vs vehicle control
Method in brief: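 Following 18-20 h pretreatment (DMSO vehicle or test compound), integrin recycling stopped at 4°C for 15 min. Cells scraped and washed in FACS buffer, stained with PE-conjugated anti-β1 (30 min, on ice), then fixed in FACS buffer with 4% paraformaldehyde. PE MFI measured on 600 FSC-A/SSC-A-gated cells; expressed as percent control; Mann-Whitney Rank Sum test.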

[11] = system: HUVEC invasion by MRSA252 NRS71; test: Invasion assay with hospital MRSA strain; type: cell-based, human; settings: 10 μmol/L, 18-20 h pretreatment
Method in brief: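 HUVEC pretreated 18-20 h with test compound or vehicle. MRSA252 NRS71 labeled through protein A with rabbit anti-mouse IgG Alexa Fluor 488 (final 8 μg/ml, RT, 20 min), washed, set to 3×10^8 CFU/ml. Infection at MOI 1440 (1 h, 37°C, 5% CO2), then lysostaphin (20 μg/ml)/gentamicin (50 μg/ml) for 45 min. Cells scraped and fixed in 1% BSA/0.74% formaldehyde; MFI from 1500 FSC/SSC-gated cells, as % control.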

[12] = system: MSSA (ATCC 29213); test: Bactericidal activity assay, MSSA; type: cell-based, Staphylococcus aureus; settings: 10 μmol/L; for CFU/ml (×10^10± SEM), Compound: 1 h, 1.2 × 10^8 CFU/ml incubated, N = 3
Method in brief: as §1

[13] = system: S. aureus pneumonia; settings: cited from earlier work
[14] = system: endothelial cell invasion by S. aureus; settings: cited from earlier work

Compound | Mean fluorescence intensity (×10^4± SEM), Compound [5] | CFU/ml (×10^10± SEM), Compound [12] | Internalized bacteria (% vehicle control ± SEM), RSM structural analog ([7]; 10 μmol/L) | other results
COc1ccc(C2CC(c3ccccc3)=NN2c2ccc(S(N)(=O)=O)cc2)cc1 (stereo not shown) [ML 141, 4-[3-(4-methoxyphenyl)-5-phenyl-3,4-dihydropyrazol-2-yl]benzenesulfonamide] | 2.1 ± 0.3 ×10^4 | 1.8 ± 0.6 CFU/ml ×10^10 | – | Invasion by NRS123 [1]: inhibited invasion; HUVEC adhesion to fibronectin [2]: 14±2%; HUVEC with vinculin-containing adhesion complexes [3]: 37%; Bactericidal activity against NRS123 ([4]; 10 μmol/L): Bactericidal activity was not detected; CFU/ml recovered, NRS123 ([4]; 1.2 × 10^8 CFU/ml incubated, vehicle control 4.5 × 10^10 ±0.6): 5.6 × 10^10 ±1.5 CFU/ml; Cytotoxicity in HUVEC ([5]; incubated 1 h): Cytotoxicity was not detected; Bactericidal activity against MRSA252 NRS71 [6]: Bactericidal activity was not detected; CFU/ml recovered, MRSA252 NRS71 ([6]; 1 h, 1.2 × 10^8 CFU/ml incubated): 1.9 × 10^10 ±0.2 CFU/ml; Mean fluorescence intensity in washout samples (reversibility) ([7]; 10 μmol/L 1 h pretreatment, media replaced with vehicle 40 min prior to invasion): returned to baseline; Mean fluorescence intensity compared to vehicle control ([7]; 10 μmol/L, 18-20 h pretreatment, 1 h infection): lower; Organelles 24 h post-invasion (ultrastructure) [8]: remained intact; Filopodia at the host cell membrane in response to bacteria ([8]; 24 h post-invasion): not detected; Actin stress fibers in infected cells [9]: remained intact; Expression of β1 [10]: No difference; Invasion by MRSA252 NRS71 [11]: inhibited invasion; Bactericidal activity against MSSA [12]: Bactericidal activity was not detected
NS(=O)(=O)c1ccc(N2N=C(c3ccccc3)CC2c2ccc3c(c2)OCO3)cc1 (stereo not shown) [RSM 05] | 3.9 ± 0.2 ×10^4 | 1.6 ± 0.3 CFU/ml ×10^10 | 38 ± 3 % ^†† | –
COc1ccc(C2=NN(c3ccc(S(N)(=O)=O)cc3)C(c3ccc4c(c3)OCO4)C2)cc1 (stereo not shown) [RSM 06] | 2.8 ± 0.1 ×10^4 | 1.0 ± 0.3 CFU/ml ×10^10 | 23 ± 1 % ^††† | –
COc1ccc(C2=NN(c3ccc(S(N)(=O)=O)cc3)C(c3ccccc3)C2)cc1 (stereo not shown) [RSM 07] | 2.5 ± 0.4 ×10^4 | 2.8 ± 0.3 CFU/ml ×10^10 | 34 ± 2 % ^†† | –
COc1ccc(C2CC(c3ccccc3)=NN2c2ccc(S(N)(=O)=O)cc2)cc1OC (stereo not shown) [RSM 15] | 4.0 ± 0.4 ×10^4 | 2.0 ± 0.2 CFU/ml ×10^10 | 45 ± 1 % ^††† | –
COc1ccc(C2=NN(c3ccc(S(N)(=O)=O)cc3)C(c3ccc(OC)c(OC)c3)C2)cc1 (stereo not shown) [RSM 16] | 1.4 ± 0.2 ×10^4 | 1.8 ± 0.4 CFU/ml ×10^10 | 63 ± 4 % ^††† | –
COc1ccc(C2C(C)C(c3ccccc3)=NN2c2ccc(S(N)(=O)=O)cc2)cc1 (stereo not shown) [RSM 19] | 2.6 ± 0.01 ×10^4 | – | 61 ± 2 % ^†† | –
COCCOc1ccc(C2=NN(c3ccc(S(N)(=O)=O)cc3)C(c3ccc(Cl)cc3)C2)cc1 (stereo not shown) [RSM 20] | 2.1 ± 0.2 ×10^4 | 2.1 ± 0.4 CFU/ml ×10^10 | 61 ± 4 % ^†† | –
COc1ccc(C2C3Cc4ccccc4C3=NN2c2ccc(S(N)(=O)=O)cc2)cc1 (stereo not shown) [RSM 21] | 2.8 ± 0.09 ×10^4 | 3.0 ± 0.2 CFU/ml ×10^10 | 79 ± 3 % ^† | –
CCC(C)(C)C(=O)O[C@H]1C[C@@H](C)C=C2C=C[C@H](C)[C@H](CC[C@@H]3C[C@@H](O)CC(=O)O3)[C@H]21 [simvastatin] | – | – | – | Survival in a murine model of pneumonia [13]: improved survival; Endothelial cell invasion by S. aureus [14]: decreased
